Data set [1] relates to Mycobacterium avium. Nature of the data set: Antimycobacterial activity against Mycobacterium avium Nj211 assessed as growth inhibition by Alamar blue microdilution broth assay. It is filed as functional. The gist of the method: (§1)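 Alamar blue colorimetric microdilution in Middlebrook 7H9 broth with 0.2% glycerol and ADC enrichment. Primary screen at 1.28 and 12.8 µg/mL. Actives (≤12.8 µg/mL) retested in two-fold dilutions. MIC99 is the lowest concentration giving complete growth inhibition.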

In data set [2] the test system is Mycobacterium tuberculosis. Nature of the data set: Antitubercular activity against Mycobacterium tuberculosis infected in gamma interferon gene-disrupted (GKO) C57BL/6 mouse model assessed as reduction of bacterial load in spleen. It is filed as functional.
Data set [3] can be described thus: Selectivity index, ratio of CC50 for african green monkey Vero cells to MIC90 for Mycobacterium tuberculosis H37Rv ATCC 27294. It is filed as functional. The gist of the method:
(§2)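 SI calculated as VERO CC50 (non-radioactive proliferation assay) divided by H37Rv MIC90 from radiometric BACTEC in 12B medium.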

For data set [4], the system named is Mycobacterium tuberculosis. Nature of the data set: Antimycobacterial activity against Mycobacterium tuberculosis H37Ra ATCC 25177 assessed as growth inhibition by Alamar blue microdilution broth assay. It is filed as functional. The gist of the method: as §1
In data set [5] the test system is Mycobacterium tuberculosis. Description: Antimycobacterial activity against Mycobacterium tuberculosis H37Rv ATCC 27294 assessed as growth inhibition at 6.25 ug/ml by radiometric BACTEC assay. It is filed as functional. The gist of the method:
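Primary screen at a single 6.25 µg/mL in radiometric BACTEC 12B medium. Value is percent growth inhibition.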

Data set [6] deals with Mycobacterium tuberculosis. Description: Antimycobacterial activity against Mycobacterium tuberculosis H37Rv ATCC 27294 assessed as growth inhibition by radiometric BACTEC assay. The data set is classed as functional.
Data set [7] relates to Mycobacterium tuberculosis. Description: Antitubercular activity against Mycobacterium tuberculosis infected in gamma interferon gene-disrupted (GKO) C57BL/6 mouse model assessed as reduction of bacterial load in lungs. The data set is classed as functional.
The test system of data set [8] is Vero. Nature of the data set: (§3) Cytotoxicity against african green monkey Vero cells by non-radioactive cell proliferation assay. It is filed as cell-based. Particulars: chlorocebus sabaeus, vero.
Data set [9] has as its system Mus musculus. Description: Acute toxicity in mouse infected with Mycobacterium tuberculosis at 100 to 500 mg/kg. The data set is classed as organism-based. Set-up: dose 100-500 mg/kg. Particulars: in vivo.
Data set [10] concerns Mycobacterium tuberculosis. Description: Antimycobacterial activity against Mycobacterium tuberculosis Erdman assessed as growth inhibition by Alamar blue assay. It is filed as functional.
Data set [11] can be described thus: Selectivity index, ratio of CC50 for african green monkey Vero cells to MIC for Mycobacterium tuberculosis H37Rv ATCC 27294. The data set is classed as functional. The gist of the method: as §2
For data set [12], the system named is Mycobacterium tuberculosis. Nature of the data set: Antimycobacterial activity against Mycobacterium tuberculosis H37Rv ATCC 27294 assessed as growth inhibition by Alamar blue assay. The data set is classed as functional.
A short description of data set [13]: as §3. The data set is classed as cell-based. Particulars: chlorocebus sabaeus, Vero cells.
Data set [14] is described as follows: Selectivity index, ratio of IC50 for african green monkey Vero cells to MIC for Mycobacterium tuberculosis H37Rv ATCC 27294. It is filed as functional. The gist of the method:
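SI taken as CC50 in VERO cells divided by MIC90 against Mtb H37Rv (ATCC 27294). CC50 comes from a non-radioactive cell proliferation assay run alongside the MIC determination. MIC90 is the lowest concentration giving ≥90% growth inhibition in a radiometric BACTEC 12B-medium assay.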

Data set [15] deals with Mycobacterium tuberculosis. Nature of the data set: Antimycobacterial activity against Mycobacterium tuberculosis H37Rv ATCC 27294 assessed as growth inhibition by radiometric BACTEC assay in presence of 6.5 uM beta-lactam antibiotic, Meropenem. The data set is classed as functional.
In data set [16] the test system is Mycobacterium tuberculosis. Nature of the data set: Antimycobacterial activity against p-aminosalicylic acid-resistant Mycobacterium tuberculosis assessed as growth inhibition by Alamar blue assay. The data set is classed as functional.

We go through eight compounds from ChEMBL document CHEMBL2346635, “6-Oxo and 6-thio purine analogs as antimycobacterial agents” (Bioorg Med Chem, 2013).

In brackets after ≈: the same amount, converted by molar mass. Activity calls are given as the source filed them. No cut-off for these calls is given here.

On to `CCCCCCCCCCCCOc1nc(N)nc2[nH]cnc12`, for which the MIC99 in [1] and in data set [4] was greater than 6.4 µg/mL in each case. The log10cfu in data set [2] is recorded as -0.05; in data set [7], -0.141. The “Selectivity Index” value in [3] is given as greater than 12.8. In data set [5], the inhibition at 6.25 µg/mL was determined as 94%. Also, the MIC90 in data set [6] was found to be 0.78 µg/mL (≈ 2.44 µM). Besides, the half-maximal cytotoxic concentration (CC50) in data set [8] was greater than 10 µg/mL. The Activity entry in data set [9] is on record as “Non-toxic”.
`CCCCCCCCCCSc1ncnc2c1ncn2CC(=O)OCC`: the values for the MIC90 in [10] and in data set [12] were 12.5 µg/mL (≈ 33 µM) and 6.25 µg/mL (≈ 16.5 µM), respectively. The “Selectivity Index” value in [11] is listed as greater than 40. Further, the inhibition entry in data set [5] was “inactive”. In addition, the MIC in [6] was determined as 1.56 µg/mL (≈ 4.12 µM). Further, the CC50 in data set [13] is greater than 62.5 µg/mL.
Regarding `CCCCCCCCCCSc1ncnc2c1ncn2CC(=O)OC(C)(C)C`, the “Selectivity Index” value in data set [11] is listed as greater than 3.19. Moreover, in data set [5], the inhibition entry was “inactive”. The MIC in data set [6] came out at 3.13 µg/mL (≈ 7.7 µM). The CC50 in [13] is greater than 10 µg/mL.
With `Cc1nc(N)c2ncn([C@@H]3O[C@H](CO)[C@@H](O)[C@H]3O)c2n1` [2-METHYLADENOSINE], the inhibition at 6.25 µg/mL in data set [5] worked out at 99%. The MIC in data set [6] came out at 3 µg/mL (≈ 10.7 µM). The IC50 in [8] was found to be 1000 µg/mL (≈ 3560 µM). In addition, the “Selectivity Index” value in [14] is on record as greater than 1000.
As for `CCCCCCCCCCCCOc1ncnc2c1ncn2CC(=O)OCC`, the MIC99 in [1] is greater than 128 µg/mL; in data set [4] it was 32 µg/mL (≈ 81.9 µM). Moreover, the “Selectivity Index” value in data set [3] is greater than 12.8. Besides, the inhibition at 6.25 µg/mL in data set [5] was 98%. Moreover, the MIC90 in data set [6] was determined as 0.78 µg/mL (≈ 2 µM). In addition, the CC50 in data set [8] was greater than 10 µg/mL.
On to `CSc1ncnc2c1ccn2CC(=O)Nc1ccc(C)c(C)c1`, for which the results for the IC90 in data set [15] and in data set [6] were 7.31 µM and greater than 100 µM, respectively. In addition, the inhibition result in data set [5] was “inactive”.
On to `CCCCCCCCCCOc1ncnc2c1ncn2CC(=O)OCC`, for which the MIC99 in data set [1] and in data set [4] was greater than 12.8 µg/mL throughout. Moreover, in data set [3], the “Selectivity Index” value is recorded as greater than 40.1. Also, the inhibition at 6.25 µg/mL in data set [5] came out at 100%. In data set [6], the MIC90 was found to be 1.56 µg/mL (≈ 4.3 µM). For the same compound, in data set [8], the CC50 is greater than 62.5 µg/mL.
Take `CCCCCCCCCCCCSc1ncnc2c1ncn2CC(=O)OCC`: the results for the log10cfu in data set [2] and in data set [7] were 0.2 and 0.46, respectively. For the same compound, the MIC90 in data set [10], in data set [12] and in data set [16] was 3.13 µg/mL (≈ 7.7 µM) each time. Also, the “Selectivity Index” value in data set [11] is greater than 12.8. Moreover, in data set [5], the inhibition result is “inactive”. The MIC in data set [6] was 0.78 µg/mL (≈ 1.92 µM). In addition, the CC50 in [13] is greater than 10 µg/mL. Moreover, the Activity entry in data set [9] is “Non-toxic”.
